From ChEMBL document CHEMBL1145520, “RAS-RAF-MEK-dependent oxidative cell death involving voltage-dependent anion channels” (Nature, 2007)
Active and inactive are the calls of the source. The rule behind the calls is not given here.

Columns and labels:
BJ [1] = assay: Induction of cell death in human BJ cells expressing TERT, LT, ST and RAS G12V mutant genes cells in presence of PD-98059 by trypan blue exclusion method; type: functional, cell-based
HCT-116 = assay: Induction of cell death in human HCT116 cells; type: functional
HeLa [2] = assay: Induction of cell death in human HeLa cells; type: functional, cell-based
[3] = biological target: T1, Mitogen-activated protein kinase; ERK1/ERK2 (Homo sapiens) (UniProt P27361+P28482); assay: Effect on ERK1/2 phosphorylation in human BJ cells expressing TERT, LT, ST and RAS G12V mutant genes cells by Western blot; type: cell-based
Summary of the method: (§1)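 Washed cells were lysed in pH 7.4 HEPES buffer containing orthovanadate, NaF, pyrophosphate, β-glycerophosphate and protease inhibitors. Lysates were run on SDS-PAGE, transferred to PVDF and blocked 1 h at room temperature. Blots were probed with a multiplex phospho-signalling antibody cocktail and read by infrared fluorescence scanning.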

[4] = biological target: T1, Mitogen-activated protein kinase; ERK1/ERK2 (Homo sapiens); assay: Effect on ERK1/2 phosphorylation in human EWS502 cells by Western blot; type: cell-based; summary of the method: as §1
SW982 = assay: Induction of cell death in human SW982 cells; type: functional
BJ [5] = assay: Induction of cell death in human BJ cells expressing TERT, LT, ST and RAS G12V mutant genes; type: functional, cell-based
A673 [6] = assay: Induction of PARP1 cleavage in human A673 cells; type: functional, cell-based
Summary of the method: (§2)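 Cells were left untreated or given staurosporine or erastin for 6 or 8 h. Lysates were analysed by western blot for full-length and cleaved PARP1, with actin as loading control.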

HT-1080 [7] = assay: Induction of cell death in human HT1080 cells in presence of MEK 1/2 inhibitor by trypan blue exclusion method; type: functional, cell-based
SVR = assay: Induction of cell death in human SVR cells; type: functional, cell-based
[8] = biological target: T1, Mitogen-activated protein kinase; ERK1/ERK2 (Homo sapiens); assay: Effect on ERK1/2 phosphorylation in human […] cells by Western blot; type: cell-based; conditions: SK-N-MC; summary of the method: as §1
HT-1080 [9] = assay: Suppression of induction of cell death in human HT1080 cells at […] by Alamar Blue assay in presence of glutathione; type: functional, cell-based
[10] = Induction of cell death in human TC32 cells; type: functional, cell-based, TC-32
BJ [11] = assay: Induction of pro-caspase 3 cleavage in human BJ cells expressing TERT, LT, ST and RAS G12V mutant genes; type: functional, cell-based
Summary of the method: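 Cells either untreated, given staurosporine, or given erastin for 6–10 h, then lysed in HEPES pH 7.4 buffer with phosphatase and protease inhibitors. Lysates run on SDS-PAGE, blotted to PVDF, probed with antibodies detecting active caspase-3, with actin as loading control. Bands read on infrared imager.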

[12] = biological target: T1, Mitogen-activated protein kinase; ERK1/ERK2 (Homo sapiens); assay: Effect on ERK1/2 phosphorylation in human A673 cells by Western blot; type: cell-based; summary of the method: as §1
HeLa [13] = assay: Induction of PARP1 cleavage in human HeLa cells; type: functional, cell-based; summary of the method: as §2
BJ [14] = assay: Induction of cell death in human BJ cells expressing TERT, LT, ST and RAS G12V mutant genes in presence of MEK inhibitor by trypan blue exclusion method; type: functional, cell-based
Summary of the method: (§3)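 BJ-TERT/LT/ST/RASV12 cells were co-treated for 48 h with 1.5 µM erastin plus 20 µM U0126, 10 µM MEK inhibitor I or 50 µM MEK1/2 inhibitor. Viability was measured by automated Trypan blue exclusion of trypsinized cells resuspended in growth medium; n = 2 or 3.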

BJ [15] = assay: Induction of cell death in human BJ cells expressing TERT, LT, ST and RAS G12V mutant genes cells in presence of MEK 1/2 inhibitor by trypan blue exclusion method; type: functional, cell-based; summary of the method: as §3
BJ [16] = assay: Prevention of induction of cell death in human BJ cells expressing TERT, LT, ST and RAS G12V mutant genes cells after 24 hrs in presence of beta-carotene; type: functional, cell-based
Summary of the method: (§4)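 BJ-TERT/LT/ST/RASV12 cells treated 24 h with erastin across roughly 1–2.5 µM, together with DMSO or an antioxidant (α-tocopherol, BHT or β-carotene). Viability read afterwards.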

U-937 = assay: Induction of cell death in human U937 cells; type: functional, cell-based
[17] = biological target: T1, Mitogen-activated protein kinase; ERK1/ERK2 (Homo sapiens); assay: Effect on ERK1/2 phosphorylation in human HT1080 cells by Western blot; type: cell-based; conditions: HT-1080; summary of the method: as §1
HT-1080 [18] = assay: Induction of cell death in human HT1080 cells in presence of PD-98059 by trypan blue exclusion method; type: functional, cell-based
[19] = biological target: T1, Mitogen-activated protein kinase; ERK1/ERK2 (Homo sapiens); assay: Effect on ERK1/2 phosphorylation in human SKES1 cells by Western blot; type: cell-based; summary of the method: as §1
[20] = Induction of cell death in human Hs51.T cells; type: functional, cell-based
[21] = biological target: T1, Mitogen-activated protein kinase; ERK1/ERK2 (Homo sapiens); assay: Effect on ERK1/2 phosphorylation in human SW872 cells by Western blot; type: cell-based; summary of the method: as §1
BJ [22] = assay: Prevention of induction of cell death in human BJ cells expressing TERT, LT, ST and RAS G12V mutant genes cells after 24 hrs in presence of alpha-tocopherol; type: functional, cell-based; summary of the method: as §4
A673 [23] = assay: Induction of cell death in human A673 cells; type: functional, cell-based
BJ [24] = assay: Induction of PARP1 cleavage in human BJ cells expressing TERT, LT, ST and RAS G12V mutant genes cells after 14 hrs; type: functional, cell-based
Summary of the method: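 BJ-TERT/LT/ST/RASV12 cells (3 × 10^6 per dish) were incubated overnight at 37 °C, 5% CO2, then given erastin for 6–26 h. Untreated cells and staurosporine (6 h) or camptothecin (18 h) served as comparators. Full-length and cleaved PARP1 were detected by western blot.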

HOS = assay: Induction of cell death in human HOS cells; type: functional, cell-based
[25] = Induction of cell death in human SKUT cells; type: functional, cell-based
C-33-A = assay: Induction of cell death in human C33A cells; type: functional, cell-based
[26] = biological target: T1, Mitogen-activated protein kinase; ERK1/ERK2 (Homo sapiens); assay: Effect on ERK1/2 phosphorylation in TERT expressing human BJ cells by Western blot; type: cell-based; summary of the method: as §1
BJ [27] = assay: Induction of cell death in human BJ cells expressing TERT, LT, ST and RAS G12V mutant genes in presence of U0126 by trypan blue exclusion method; type: functional, cell-based; summary of the method: as §3
[28] = Induction of cell death in human TC71 cells; type: functional, cell-based
HT-1080 [29] = assay: Induction of cell death in human HT1080 cells in presence of U0126 by trypan blue exclusion method; type: functional, cell-based

T1 sequence (P27361 whole entry, looked up): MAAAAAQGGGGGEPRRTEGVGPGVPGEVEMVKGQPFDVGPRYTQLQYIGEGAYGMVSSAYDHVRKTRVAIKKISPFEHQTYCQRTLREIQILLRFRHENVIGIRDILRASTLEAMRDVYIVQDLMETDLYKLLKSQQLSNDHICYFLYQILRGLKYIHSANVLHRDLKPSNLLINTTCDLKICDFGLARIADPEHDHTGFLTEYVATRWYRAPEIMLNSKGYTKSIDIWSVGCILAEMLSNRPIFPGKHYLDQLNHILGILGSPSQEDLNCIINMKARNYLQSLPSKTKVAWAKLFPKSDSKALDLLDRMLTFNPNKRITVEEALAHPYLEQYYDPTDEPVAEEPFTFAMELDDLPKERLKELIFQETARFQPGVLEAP
T1 sequence (P28482 whole entry, looked up): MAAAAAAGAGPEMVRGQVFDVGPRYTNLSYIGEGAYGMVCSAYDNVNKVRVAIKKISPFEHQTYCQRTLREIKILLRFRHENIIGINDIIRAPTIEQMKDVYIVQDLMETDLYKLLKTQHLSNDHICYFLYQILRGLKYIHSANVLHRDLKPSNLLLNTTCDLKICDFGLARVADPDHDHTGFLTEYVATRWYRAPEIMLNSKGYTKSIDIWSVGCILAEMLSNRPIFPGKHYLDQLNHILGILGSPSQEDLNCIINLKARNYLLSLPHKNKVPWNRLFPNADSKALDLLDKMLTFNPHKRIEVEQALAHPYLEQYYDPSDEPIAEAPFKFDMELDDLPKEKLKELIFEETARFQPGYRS

Structure (SMILES): CCOc1ccccc1-n1c(C(C)N2CCN(C(=O)COc3ccc(Cl)cc3)CC2)nc2ccccc2c1=O (stereo unspecified) [ERASTIN]
- IC50 (BJ [1]): 900 nM
- Activity (HCT-116): 0%
- Activity (HeLa [2]): 94%
- EC50 (HeLa [2]; Homo sapiens, HeLa): 600 nM
- Activity [3]: 0.92 a.u.
- Activity [4]: 0.12 a.u.
- Activity (SW982): 0%
- Activity (BJ [5]): 100%
- EC50 (BJ [5]; Homo sapiens, BJ): 6 µM
- Activity (A673 [6]): inactive
- IC50 (HT-1080 [7]): 6 µM
- Activity (SVR): 20%
- EC50 (SVR; Mus musculus, SVR): 2500 nM
- Activity [8]: 0.05 a.u.
- Activity (HT-1080 [9]): Active
- Activity [10]: 88%
- EC50 ([10]; Homo sapiens, TC-32): 8 µM
- Activity (BJ [11]): inactive
- Activity [12]: 0.66 a.u.
- Activity (HeLa [13]): inactive
- IC50 (BJ [14]): 2600 nM
- IC50 (BJ [15]): 2000 nM
- Activity (BJ [16]): Active
- Activity (U-937): 73%
- EC50 (U-937; Homo sapiens, U-937): 10 µM
- Activity [17]: 0.53 a.u.
- IC50 (HT-1080 [18]): 1000 nM
- Activity [19]: 0.25 a.u.
- Activity [20]: 88%
- EC50 ([20]; Homo sapiens): 12 µM
- Activity [21]: 0.12 a.u.
- Activity (BJ [22]): Active
- Activity (A673 [23]): 54%
- EC50 (A673 [23]; Homo sapiens, A673): 30 µM
- Activity (BJ [24]): inactive
- Activity (HOS): 100%
- EC50 (HOS; Homo sapiens, HOS): 17 µM
- Activity [25]: 73%
- EC50 ([25]; Homo sapiens, SKUT): 4 µM
- Activity (C-33-A): 21%
- EC50 (C-33-A; Homo sapiens, C-33-A): 600 nM
- Activity [26]: 0.09 a.u.
- IC50 (BJ [27]): 31.2 µM
- Activity [28]: 92%
- EC50 ([28]; Homo sapiens, TC-71): 10 µM
- IC50 (HT-1080 [29]): 3.4 µM
